# Measured values from ChEMBL document CHEMBL2346548, “Design, synthesis, and structure-activity relationship studies of tryptanthrins as antitubercular agents” (J Nat Prod, 2013).
# How the values were obtained:
# [1] = Efflux ratio in human Caco2 cells incubated for 1 hr at 37 degC by HPLC-MS/MS method; type: ADME, cell-based; conditions: Caco-2
# [2] = Solubility in simulated intestinal fluid at pH 7.6 by HPLC method; type: physicochemical
# In short: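 Simulated intestinal fluid medium; each analogue 200 μM final in 2% DMSO, shaken 24 h at room temperature, then HPLC with photodiode array read at 230 nm; duplicate, means given.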
# [3] = Metabolic stability in human liver microsomes assessed as parent compound remaining at 1 uM incubated for 1 hr by HPLC-MS/MS method; type: ADME, Microsome; conditions: read-out: Stability
# In short: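 Pooled mixed-gender human liver microsomes (0.3 mg/mL protein), 1 μM compound with NADP-regenerating system in phosphate buffer pH 7.4, 1 h at 37 °C; parent measured at start and end by HPLC-MS/MS; duplicate means.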
# [4] = test system: Mycobacterium tuberculosis; test: Antitubercular activity against Mycobacterium tuberculosis H37Rv incubated at 37 degC for 7 days by microplate alamar blue assay; type: functional; conditions: Mycobacterium tuberculosis, H37Rv, 168 h
# In short: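 Mtb H37Rv was grown in 7H9 broth with glycerol, Casitone, 10% OADC and 0.05% Tween 80 to OD600 0.4. Compounds were 2-fold serially diluted from DMSO stocks in 7H9, and wells were inoculated at 2 × 10⁵ CFU/mL. After 7 days at 37 °C, Alamar Blue was added and read after a further 24 h. MIC was the lowest concentration preventing the blue-to-pink change.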
# [5] = test system: Salmonella typhimurium; test: Toxicity in Salmonella typhimurium TA100 assessed as compound level per well causing cytotoxicity at 0.25 to 240 ug/well in absence of rat liver S9 fraction; type: organism-based; conditions: salmonella enterica subsp. enterica serovar typhimurium
# In short: (§1)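 MicroAmes: strains preincubated with or without Aroclor-induced rat liver S9, duplicate wells, six concentrations 0.25–250 μg equivalents/well; DMSO vehicle, 4-nitroquinoline-N-oxide (−S9) and 2-aminoanthracene (+S9) positive controls; revertant colonies counted; cytotoxicity noted as reduced revertants or background lawn; precipitation recorded.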
# [6] = Cmax in C57BL/6 mouse at 40 mg/kg, po formulated in 0.5% methylcellulose; type: ADME, organism-based; set-up: dose 40 mg/kg, route oral; conditions: in vivo
# In short: (§2)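 Female C57BL/6 mice, single 40 mg/kg oral gavage; three mice per time point; plasma at 30 min to 24 h, LC-MS; noncompartmental parameters reported as means.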
# [7] = test system: Mycobacterium tuberculosis; test: Antitubercular activity against Mycobacterium tuberculosis Erdman ATCC 35801 infected in C57BL/6 mouse assessed as viable bacterial load in lung at 200 mg/kg twice daily through gavage 5 days per week for 4 weeks starting on 10th day post-infection (reference value: 6.49 +/- 0.10 log10CFU/lung); type: functional
# [8] = test system: Salmonella typhimurium; test: Mutagenicity in Salmonella typhimurium TA98 assessed as mean revertant colonies at 0.25 to 240 ug/well in absence of rat liver S9 fraction; type: toxicity, organism-based; conditions: salmonella enterica subsp. enterica serovar typhimurium; in short: as §1
# [9] = test system: Salmonella typhimurium; test: Toxicity in Salmonella typhimurium TA100 assessed as compound level per well causing cytotoxicity at 0.25 to 240 ug/well in presence of rat liver S9 fraction; type: organism-based; conditions: salmonella enterica subsp. enterica serovar typhimurium; in short: as §1
# [10] = Cmax in Sprague-Dawley rat at 20 mg/kg, po; type: ADME, organism-based; set-up: dose 20 mg/kg, route oral; conditions: in vivo
# [11] = test system: Salmonella typhimurium; test: Mutagenicity in Salmonella typhimurium TA98 assessed as mean revertant colonies at 0.25 to 240 ug/well in presence of rat liver S9 fraction; type: toxicity, organism-based; conditions: salmonella enterica subsp. enterica serovar typhimurium; in short: as §1
# [12] = Volume of distribution in Sprague-Dawley rat at 5 mg/kg, iv; type: ADME, organism-based; set-up: dose 5 mg/kg, route intravenous; conditions: in vivo
# In short: (§3)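 Male Sprague-Dawley rats (n = 3), single 5 mg/kg iv dose as solution in PEG300/DMSO 50:50; plasma sampled 0.083–24 h, LC-MS bioanalysis; noncompartmental analysis, means.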
# [13] = Aqueous solubility in PBS buffer at pH 7.4 by HPLC method; type: physicochemical; conditions: PBS buffer, read-out: solubility
# In short: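 Compound at 200 μM final in 2% DMSO in PBS pH 7.4, shaken 24 h at room temperature; quantified by HPLC with photodiode array detection at 230 nm; duplicate, mean reported.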
# [14] = Tmax in Sprague-Dawley rat at 20 mg/kg, po; type: ADME, organism-based; set-up: dose 20 mg/kg, route oral; conditions: in vivo
# [15] = Protein binding in human plasma at 10 uM incubated for 8 hrs at 37 degC by equilibrium dialysis method; type: ADME, cell-free; conditions: read-out: PPB (converted)
# In short: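 Equilibrium dialysis: 10 μM compound in 1% DMSO in human plasma vs 0.05 M phosphate buffer pH 7.5 across 12–14 K cutoff membrane, at least 8 h at 37 °C; HPLC-photodiode detection at 230 nm; duplicate means.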
# [16] = Solubility in simulated gastric fluid at pH 1.5 by HPLC method; type: physicochemical
# In short: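 Compound at 200 μM final in 2% DMSO in simulated gastric fluid, shaken 24 h at room temperature; HPLC-photodiode array detection at 230 nm; duplicate means.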
# [17] = Clearance in Sprague-Dawley rat at 5 mg/kg, iv; type: ADME, organism-based; set-up: dose 5 mg/kg, route intravenous; conditions: in vivo; in short: as §3
# [18] = Tmax in C57BL/6 mouse at 40 mg/kg, po formulated in 30% HP-beta-CD; type: ADME, organism-based; set-up: dose 40 mg/kg, route oral; conditions: in vivo; in short: as §2
# [19] = AUC (0 to infinity) in C57BL/6 mouse at 40 mg/kg, po formulated in 30% HP-beta-CD; type: ADME, organism-based; set-up: time infinity, dose 40 mg/kg, route oral; conditions: plasma
# [20] = Oral bioavailability in Sprague-Dawley rat at 20 mg/kg; type: ADME, organism-based; conditions: in vivo
# [21] = AUC (0 to infinity) in C57BL/6 mouse at 40 mg/kg, po formulated in 0.5% methylcellulose; type: ADME, organism-based; set-up: dose 40 mg/kg, route oral, time infinity; conditions: in vivo
# [22] = test system: Vero; test: Cytotoxicity against african green monkey Vero cells; type: cell-based, Chlorocebus sabaeus; conditions: Chlorocebus sabaeus, Vero; read-out: IC50
# [23] = Permeability across basolateral to apical side in human Caco2 cells incubated for 1 hr at 37 degC by HPLC-MS/MS method; type: ADME, cell-based; conditions: Caco-2
# [24] = test system: Mycobacterium tuberculosis; test: Antitubercular activity against Mycobacterium tuberculosis H37Rv incubated at 37 degC for 14 days in presence of 40% human serum by microplate alamar blue assay; type: functional; conditions: 336 h
# In short: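 This is the MABA run in 7H9 broth containing 40% human serum. Compounds were 2-fold serially diluted, and wells were inoculated with H37Rv at 2 × 10⁵ CFU/mL. Incubation was at 37 °C for 14 days, then Alamar Blue was added. MIC was the lowest concentration preventing the blue-to-pink colour change.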
# [25] = test system: Salmonella typhimurium; test: Mutagenicity in Salmonella typhimurium TA100 assessed as mean revertant colonies at 0.25 to 240 ug/well in absence of rat liver S9 fraction; type: toxicity, organism-based; conditions: salmonella enterica subsp. enterica serovar typhimurium; in short: as §1
# [26] = test system: Mycobacterium tuberculosis; test: Antitubercular activity against non-replicating Mycobacterium tuberculosis H37Rv incubated for 10 days by LORA method; type: functional; conditions: 240 h
# In short: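 H37Rv carrying pFCA-luxAB was adapted to low oxygen by gradual self-depletion in a sealed, slowly stirred flask. It was then exposed to compounds for 10 days under anaerobic conditions. Cultures recovered for 28 h in ambient oxygen before n-decanal substrate was added and luminescence read. MIC was the lowest concentration giving a 90% reduction in luminescence versus untreated controls.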
# [27] = Elimination half life in Sprague-Dawley rat at 5 mg/kg, iv; type: ADME, organism-based; set-up: dose 5 mg/kg, route intravenous; conditions: in vivo, read-out: beta t1/2 (converted); in short: as §3
# [28] = Half life in C57BL/6 mouse at 40 mg/kg, po formulated in 0.5% methylcellulose; type: ADME, organism-based; set-up: dose 40 mg/kg, route oral; conditions: in vivo; in short: as §2
# [29] = test system: Mycobacterium tuberculosis; test: Antitubercular activity against Mycobacterium tuberculosis Erdman ATCC 35801 infected in C57BL/6 mouse assessed as viable bacterial load in spleen at 200 mg/kg twice daily through gavage 5 days per week for 4 weeks starting on 10th day post-infection (reference value: 4.79 +/- 0.21 log10CFU/spleen); type: functional
# [30] = AUC (0 to infinity) in Sprague-Dawley rat at 5 mg/kg, iv; type: ADME, organism-based; set-up: time infinity, dose 5 mg/kg, route intravenous; conditions: plasma
# [31] = test system: Mycobacterium tuberculosis; test: Antitubercular activity against Mycobacterium tuberculosis Erdman ATCC 35801 infected in C57BL/6 mouse assessed as viable bacterial load in lung at 200 mg/kg/day through gavage 5 days per week for 4 weeks starting on 10th day post-infection (reference value: 6.49 +/- 0.10 log10CFU/lung); type: functional
# [32] = Permeability across apical to basolateral side in human Caco2 cells incubated for 1 hr at 37 degC by HPLC-MS/MS method; type: ADME, cell-based; conditions: Caco-2
# In short: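 TC7 (Caco-2 subclone) monolayer; 10 μM compound in 1% DMSO in HBSS-MES pH 6.5 on apical donor side, basolateral receiver pH 7.4; shaken 1 h at 37 °C; receiver sampled, HPLC-MS/MS; duplicate means.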
# [33] = Half life in Sprague-Dawley rat at 20 mg/kg, po; type: ADME, organism-based; set-up: dose 20 mg/kg, route oral; conditions: in vivo
# [34] = test system: Salmonella typhimurium; test: Mutagenicity in Salmonella typhimurium TA100 assessed as mean revertant colonies at 0.25 to 240 ug/well in presence of rat liver S9 fraction; type: toxicity, organism-based; conditions: salmonella enterica subsp. enterica serovar typhimurium; in short: as §1
# [35] = Tmax in C57BL/6 mouse at 40 mg/kg, po formulated in 0.5% methylcellulose; type: ADME, organism-based; set-up: dose 40 mg/kg, route oral; conditions: in vivo; in short: as §2
# [36] = AUC (0 to infinity) in Sprague-Dawley rat at 20 mg/kg, po; type: ADME, organism-based; set-up: time infinity, dose 20 mg/kg, route oral; conditions: plasma
# [37] = test system: Mycobacterium tuberculosis; test: Antitubercular activity against Mycobacterium tuberculosis Erdman ATCC 35801 infected in C57BL/6 mouse assessed as viable bacterial load in spleen at 200 mg/kg/day through gavage 5 days per week for 4 weeks starting on 10th day post-infection (reference value: 4.79 +/- 0.21 log10CFU/spleen); type: functional
# [38] = Cmax in C57BL/6 mouse at 40 mg/kg, po formulated in 30% HP-beta-CD; type: ADME, organism-based; set-up: dose 40 mg/kg, route oral; conditions: in vivo; in short: as §2
compound,measurement,setting,value
O=C1c2ccccc2-n2c1nc1c(c2=O)CCCC1,efflux ratio at 1 h,[1],> 1
same,solubility,[2],73.4 µM
same,"remaining at 1 h, 1 µM",[3],18%
same,MIC,[4],0.5 µg/mL
same,Activity,[5],>= 25 ug
same,Cmax,[6],1930 ng/mL
same,log10cfu,[7],6.6
same,Activity,[8],Non-toxic
same,Activity,[9],>= 25 ug
same,Cmax,[10],2030 ng/mL
same,Activity,[11],Non-toxic
same,Vd,[12],1.62 L/kg
same,solubility,[13],54.9 µM
same,Tmax,[14],4.67 h
same,"fraction unbound at 8 h, 10 µM",[15],0.043
same,solubility,[16],53 µM
same,clearance,[17],5.67 mL/min/kg
same,Tmax,[18],0.5 h
same,AUC(0-inf),[19],2570 ng·h/mL
same,bioavailability,[20],30.1%
same,AUC(0-inf),[21],5280 ng·h/mL
same,IC50,[22],8.7 µg/mL
same,Papp B→A at 1 h,[23],52.4 ×10⁻⁶ cm/s
same,MIC,[24],1 µg/mL
same,Activity,[25],Non-toxic
same,MIC90,[26],10.5 µg/mL
same,half-life,[27],3.98 h
same,half-life,[28],4.99 h
same,log10cfu,[29],4.89
same,AUC(0-inf),[30],16500 ng·h/mL
same,log10cfu,[31],6.5
same,Papp A→B at 1 h,[32],85.4 ×10⁻⁶ cm/s
same,half-life,[33],6.29 h
same,Activity,[34],Non-toxic
same,Tmax,[35],1.5 h
same,AUC(0-inf),[36],19900 ng·h/mL
same,log10cfu,[37],4.88
same,Cmax,[38],2260 ng/mL
